The results in this text go back to ChEMBL document CHEMBL4706494, “Design, synthesis characterization and biological evaluation of novel multi-isoform ALDH inhibitors as potential anticancer agents” (Eur J Med Chem, 2020).

Bounds are passed on as bounds.

The first data set has as its target T1, Aldehyde dehydrogenase 1A1 (Homo sapiens, UniProt P00352).
T1 sequence (P00352 whole entry): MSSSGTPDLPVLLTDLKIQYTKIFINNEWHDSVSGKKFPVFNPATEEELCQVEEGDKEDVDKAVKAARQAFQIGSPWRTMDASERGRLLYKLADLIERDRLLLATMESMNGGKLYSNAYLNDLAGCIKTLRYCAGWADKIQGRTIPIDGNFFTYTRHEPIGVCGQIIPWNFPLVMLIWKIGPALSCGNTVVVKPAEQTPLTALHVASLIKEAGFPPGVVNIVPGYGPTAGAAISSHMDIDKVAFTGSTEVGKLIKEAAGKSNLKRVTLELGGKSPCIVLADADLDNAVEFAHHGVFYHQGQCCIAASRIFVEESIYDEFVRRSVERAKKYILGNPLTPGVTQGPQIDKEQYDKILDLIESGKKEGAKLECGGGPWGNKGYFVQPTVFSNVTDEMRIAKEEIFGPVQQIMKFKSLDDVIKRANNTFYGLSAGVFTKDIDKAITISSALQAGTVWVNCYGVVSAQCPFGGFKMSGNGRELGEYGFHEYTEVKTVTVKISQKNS
The data set can be described thus: Inhibition of ALDH1A1 (unknown origin) assessed as NADH formation using propionaldehyde as substrate.
Conditions: not given
As for `Br.N=C(N)SCc1ccc(CN2C(=O)C(=O)c3cc(Cl)cc(Cl)c32)cc1`, the IC50 was 279 nM.

On to `N=C(N)[Se]Cc1ccc(CN2C(=O)C(=O)c3cc(Br)cc(Br)c32)cc1`, for which the IC50 amounted to 397 nM.

`N=C(N)[Se]Cc1ccc(CN2C(=O)C(=O)c3cccc(Cl)c32)cc1`: the IC50 was > 10000 nM.

For another data set, the target named is T2, Aldehyde dehydrogenase, mitochondrial (Homo sapiens, UniProt P05091).
T2 sequence (P05091 whole entry): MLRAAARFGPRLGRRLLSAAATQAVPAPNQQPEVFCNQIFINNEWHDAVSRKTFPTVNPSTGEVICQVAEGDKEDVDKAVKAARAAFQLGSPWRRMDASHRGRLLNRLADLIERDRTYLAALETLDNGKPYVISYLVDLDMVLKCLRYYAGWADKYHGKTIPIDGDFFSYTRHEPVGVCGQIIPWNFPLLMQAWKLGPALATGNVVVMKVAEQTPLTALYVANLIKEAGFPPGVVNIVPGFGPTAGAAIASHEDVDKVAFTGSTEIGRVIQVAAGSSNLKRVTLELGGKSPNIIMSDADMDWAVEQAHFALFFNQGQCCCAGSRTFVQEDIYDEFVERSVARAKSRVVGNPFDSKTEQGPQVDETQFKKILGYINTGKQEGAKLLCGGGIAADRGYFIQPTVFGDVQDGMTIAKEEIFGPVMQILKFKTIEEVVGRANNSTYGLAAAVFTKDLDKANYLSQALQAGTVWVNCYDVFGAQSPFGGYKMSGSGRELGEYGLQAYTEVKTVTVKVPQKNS
The data set can be described thus: Inhibition of ALDH2 (unknown origin) assessed as NADH formation using acetaldehyde as substrate.
Conditions: not given
The essentials: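 Enzyme at 0.5 µg/mL preincubated 15 min with varied inhibitor concentrations. Reaction started with 2 mM acetaldehyde plus NAD+ in buffer, as for the ALDH1A1 assay.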
Take `Br.N=C(N)SCc1ccc(CN2C(=O)C(=O)c3cc(Cl)cc(Cl)c32)cc1`: the IC50 is 1640 nM.

Consider `N=C(N)[Se]Cc1ccc(CN2C(=O)C(=O)c3cc(Br)cc(Br)c32)cc1`, for which the IC50 was 2010 nM.

On to `N=C(N)[Se]Cc1ccc(CN2C(=O)C(=O)c3cccc(Cl)c32)cc1`, for which the IC50 was > 10000 nM.

In a further data set the target is T3, Aldehyde dehydrogenase, dimeric NADP-preferring (Homo sapiens, UniProt P30838).
T3 sequence (P30838 whole entry): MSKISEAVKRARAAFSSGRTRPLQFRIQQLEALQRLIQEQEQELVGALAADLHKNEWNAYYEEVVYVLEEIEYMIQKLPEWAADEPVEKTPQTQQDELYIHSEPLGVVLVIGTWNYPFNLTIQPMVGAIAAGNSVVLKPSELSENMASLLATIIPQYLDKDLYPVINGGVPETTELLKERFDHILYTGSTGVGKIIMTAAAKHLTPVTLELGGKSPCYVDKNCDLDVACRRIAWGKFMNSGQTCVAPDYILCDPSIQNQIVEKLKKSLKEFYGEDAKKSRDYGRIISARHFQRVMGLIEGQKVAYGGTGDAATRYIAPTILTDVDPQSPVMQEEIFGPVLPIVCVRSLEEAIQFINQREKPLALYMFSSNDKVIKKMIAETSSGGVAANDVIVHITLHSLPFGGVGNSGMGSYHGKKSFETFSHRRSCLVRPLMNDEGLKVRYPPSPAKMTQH
Briefly: Inhibition of ALDH3A1 (unknown origin) assessed as NADH formation using 4-nitrobenzaldehyde as substrate.
Conditions: not given
The essentials:
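Protein at 0.2 µg/mL exposed 15 min to graded inhibitor concentrations. 1 mM 4-nitrobenzaldehyde substrate with NAD+ then added, run as for the ALDH1A1 assay.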
In the case of `Br.N=C(N)SCc1ccc(CN2C(=O)C(=O)c3cc(Cl)cc(Cl)c32)cc1`, the IC50 worked out at 219 nM.

For `N=C(N)[Se]Cc1ccc(CN2C(=O)C(=O)c3cc(Br)cc(Br)c32)cc1`, the IC50 came to 333 nM.

Regarding `N=C(N)[Se]Cc1ccc(CN2C(=O)C(=O)c3cccc(Cl)c32)cc1`, the IC50 was > 10000 nM.

The subject of the next data set is UACC-903. The data set can be described thus: Antiproliferative activity against human UACC 903 cells measured after 72 hrs by MTS assay. Type of data set: functional, cell-based. Conditions: UACC-903, 72 h. A digest of the protocol: (§1)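 Cells seeded at 5,000 per well, left overnight at 37°C in 5% CO2, then exposed to a range of compound concentrations for 72 h. IC50 was fitted from dose-response curves, 3 independent experiments, reported as mean + SD.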
For the molecule `Br.N=C(N)SCc1ccc(CN2C(=O)C(=O)c3cc(Cl)cc(Cl)c32)cc1`, the IC50 worked out at 3000 nM.

System in a further data set: not listed separately
The data set can be described thus: Antiproliferative activity against human 1205Lu cells measured after 72 hrs by MTS assay. Type of data set: functional, cell-based.
Conditions: not given
A digest of the protocol: as §1
For the molecule `Br.N=C(N)SCc1ccc(CN2C(=O)C(=O)c3cc(Cl)cc(Cl)c32)cc1`, the IC50 amounted to 2400 nM.

Another data set has as its system HCT-116. Briefly: Antiproliferative activity against human HCT116 cells measured after 72 hrs by MTS assay. The data set is classed as functional, cell-based. The conditions noted are these: HCT-116, 72 h. The essentials: as §1
Consider `Br.N=C(N)SCc1ccc(CN2C(=O)C(=O)c3cc(Cl)cc(Cl)c32)cc1`, for which 3.2 µM corresponded to half-maximal inhibition (IC50).

The test system of the next data set is HT-29. Briefly: Antiproliferative activity against human HT-29 cells measured after 72 hrs by MTS assay. Type of data set: functional, cell-based. Conditions: HT-29, 72 h. A digest of the protocol:
as §1
In turn, `Br.N=C(N)SCc1ccc(CN2C(=O)C(=O)c3cc(Cl)cc(Cl)c32)cc1` had an IC50 of 2600 nM.

Another data set concerns NCI-H929. Briefly: Antiproliferative activity against human NCIH929 cells measured after 72 hrs by MTS assay. The data set is classed as functional, cell-based. Conditions: NCI-H929, 72 h. The essentials: as §1
Consider `Br.N=C(N)SCc1ccc(CN2C(=O)C(=O)c3cc(Cl)cc(Cl)c32)cc1`, for which the IC50 was 700 nM.

A further data set relates to U-266. Briefly: Antiproliferative activity against human U266 cells measured after 72 hrs by MTS assay. The conditions noted are these: U-266, 72 h. The data set is classed as functional, cell-based. A digest of the protocol: as §1
For the molecule `Br.N=C(N)SCc1ccc(CN2C(=O)C(=O)c3cc(Cl)cc(Cl)c32)cc1`, 2700 nM corresponded to half-maximal inhibition (IC50).

The test system of another data set is RPMI-8226. The data set can be described thus: Antiproliferative activity against human RPMI8226 cells measured after 72 hrs by MTS assay. Type of data set: functional, cell-based. The conditions noted are these: RPMI-8226, 72 h. A digest of the protocol: as §1
`Br.N=C(N)SCc1ccc(CN2C(=O)C(=O)c3cc(Cl)cc(Cl)c32)cc1` came in with an IC50 of 1300 nM.

System in the next data set: not listed separately
Briefly: Antiproliferative activity against human MM.1R cells measured after 72 hrs by MTS assay. The data set is classed as functional, cell-based.
Conditions: not given
A digest of the protocol:
as §1
In turn, `Br.N=C(N)SCc1ccc(CN2C(=O)C(=O)c3cc(Cl)cc(Cl)c32)cc1` gave an IC50 of 1600 nM.

Another data set concerns MM1.S. The data set can be described thus: Antiproliferative activity against human MM.1S cells measured after 72 hrs by MTS assay. Type of data set: functional, cell-based.
Conditions: not given
The essentials: as §1
Regarding `Br.N=C(N)SCc1ccc(CN2C(=O)C(=O)c3cc(Cl)cc(Cl)c32)cc1`, 1600 nM corresponded to half-maximal inhibition (IC50).

System in another data set: not listed separately
Briefly: Cytotoxicity against human FF2441 cells measured after 72 hrs by MTS assay. Conditions: FF2441, 72 h. The data set is classed as cell-based. The essentials:
as §1
For the molecule `Br.N=C(N)SCc1ccc(CN2C(=O)C(=O)c3cc(Cl)cc(Cl)c32)cc1`, the IC50 turned out to be 5.4 µM.

System in another data set: not listed separately
Briefly: Toxicity in Swiss-Webster mouse assessed as body weight loss at 5 mg/kg/day, ip for 14 days. The data set is classed as organism-based. Conditions: in vivo, 336 h, time 14 day. A digest of the protocol:
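Swiss-Webster mice received 5 mg/kg/day i.p. once daily for 14 days. Body weight, behaviour and physical distress were monitored, with % weight change compared against DMSO vehicle controls.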
In the case of `Br.N=C(N)SCc1ccc(CN2C(=O)C(=O)c3cc(Cl)cc(Cl)c32)cc1`, the Activity was 10%.
